Legend:
[1] = system: SH-SY5Y; test: Antiproliferative activity against human SH-SY5Y cells after 72 hrs by CCK-8 assay; assay type: functional, cell-based
Summary of the method: (§1)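 Cells seeded at 5 × 10³/well; A549, MCF7 and SH-SY5Y grown in DMEM, CNE and L-02 in RPMI-1640 (10% FBS, pen/strep, 37 °C, 5% CO₂). Compounds in DMSO, diluted in medium; 72 h exposure versus DMSO vehicle. CCK-8 absorbance read at 450 nm; viability taken as treated/control absorbance, IC₅₀ from curve fit. Triplicate wells, three independent experiments.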

[2] = system: L02; test: Antiproliferative activity against human L02 cells after 72 hrs by CCK-8 assay; assay type: cell-based; settings: L02, 72 h; summary of the method: as §1
[3] = system: CNE; test: Antiproliferative activity against human CNE cells after 72 hrs by CCK-8 assay; assay type: functional, cell-based; summary of the method: as §1
[4] = system: A549; test: Antiproliferative activity against human A549 cells after 72 hrs by CCK-8 assay; assay type: functional, cell-based; settings: A549, 72 h; summary of the method: as §1
[5] = system: MCF7; test: Antiproliferative activity against human MCF7 cells after 72 hrs by CCK-8 assay; assay type: functional, cell-based; settings: MCF7, 72 h; summary of the method: as §1

| IC50 [1] | IC50 [4] | IC50 [5] | SMILES | IC50 [2] | IC50 [3] |
| --- | --- | --- | --- | --- | --- |
| 1.43 µM | 2.05 µM | 5.38 µM | FC(F)(F)c1cc2cc(c1)Nc1nccc(n1)Nc1cc(cc(C(F)(F)F)c1)Nc1nccc(n1)N2 | 20.4 µM | 15.6 µM |
| > 50 µM | > 50 µM | > 50 µM | Fc1cnc2nc1Nc1cccc(c1)Nc1ncc(F)c(n1)Nc1cccc(c1)N2 | > 50 µM | > 50 µM |
| > 50 µM | > 50 µM | > 50 µM | Cc1cnc2nc1Nc1cc(cc(N3CCOCC3)c1)Nc1ncc(C)c(n1)Nc1cc(cc(N3CCOCC3)c1)N2 | > 50 µM | > 50 µM |
| 17.5 µM | 7.42 µM | 18.8 µM | Cc1cnc2nc1Nc1cccc(c1)Nc1ncc(C)c(n1)Nc1cccc(c1)N2 | 9.89 µM | 23.7 µM |
| 2.05 µM | 1.6 µM | 1.45 µM | COc1cnc2nc1Nc1cc(cc(N3CCCC3)c1)Nc1ncc(OC)c(n1)Nc1cc(cc(N3CCCC3)c1)N2 | 15.8 µM | 35.7 µM |
| > 50 µM | > 50 µM | > 50 µM | c1cc2nc(n1)Nc1cc(cc(N3CCOCC3)c1)Nc1ccnc(n1)Nc1cc(cc(N3CCOCC3)c1)N2 | > 50 µM | > 50 µM |
| 2.96 µM | 6.55 µM | 9.24 µM | Brc1cc2cc(c1)Nc1nccc(n1)Nc1cc(Br)cc(c1)Nc1nccc(n1)N2 | 47.9 µM | > 50 µM |

More lines, now with the values behind:

| SMILES | IC50 [1] | IC50 [4] | IC50 [5] | IC50 [2] | IC50 [3] |
| --- | --- | --- | --- | --- | --- |
| CCOC(=O)c1cc2cc(c1)Nc1nc(ncc1Cl)Nc1cc(cc(C(=O)OCC)c1)Nc1nc(ncc1Cl)N2 | > 50 µM | > 50 µM | > 50 µM | > 50 µM | > 50 µM |
| COc1cnc2nc1Nc1cc(cc(C(F)(F)F)c1)Nc1ncc(OC)c(n1)Nc1cc(cc(C(F)(F)F)c1)N2 | > 50 µM | > 50 µM | > 50 µM | > 50 µM | > 50 µM |
| Cc1cnc2nc1Nc1cc(cc(C(F)(F)F)c1)Nc1ncc(C)c(n1)Nc1cc(cc(C(F)(F)F)c1)N2 | > 50 µM | > 50 µM | > 50 µM | > 50 µM | > 50 µM |
| COc1cnc2nc1Nc1cccc(c1)Nc1ncc(OC)c(n1)Nc1cccc(c1)N2 | > 50 µM | > 50 µM | > 50 µM | > 50 µM | > 50 µM |
